An excerpt weighted towards active compounds, which were near 1.5% of everything screened.
FLuc stim CS – affects firefly luciferase, flagging false hits in luciferase stimulation screens; P08659; ATPlite luciferase biochemical, luminescence, 10 min; 0 = ATP-free wells, 1 = DMSO control; activation factor at 10 µM; 200,000 tested, under 10 active;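 active = luciferase activation factor, scaled between plate controls, of at least 2 with compound at 10 µM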
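Assay system: Luciferase/luciferin detection reagent, cell-free biochemical luciferase assay / Read-out: luciferase activation / Benchmarks: No-ATP low control, compound-free enzyme-plus-ATP high control / Medium: PBS buffer for ATP / Detection: luminescence measurement of luciferase light output / Schedule: 10 min at ambient temperature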
TRAIL sens C8 – sensitizes caspase-8 expressing cells to TRAIL; NB7+C8 cells + TRAIL, ATPlite viability luminescence; inhibition (viability loss, TRAIL sensitization), % at 10 µM; 360,000 tested, 1% active; AID 624354;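 active = compounds causing at least 50% loss of cell viability in the single-dose screen, relative to plate controls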
FLuc inhib CS – inhibits firefly luciferase, flagging false hits in luciferase inhibition screens; P08659; ATPLite firefly luciferase biochemical luminescence, 10 min; inhibition, % at 10 µM; 200,000 tested, 1.5% active; AID 1006;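 active = inhibition above about 50% when tested at 10 µM, limit read from the data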
PPC-1+TRAIL kill – PPC-1 cancer cell killing with TRAIL present; PPC-1 cells + TRAIL, ATPLite viability luminescence; cell killing (% activity), % at 4 µM or 5 µM; 220,000 tested, 0.41% active;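 active = cell killing above 50% in the first pass at 4 µM, then a duplicate retest at 5 µM averaging 50% or more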;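 also: plate controls were cells with TRAIL plus DMSO for no effect and medium-only wells lacking cells for full effect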
Active calls of the source: *; / = no result given.

SMILES	FLuc stim CS	TRAIL sens C8	FLuc inhib CS	PPC-1+TRAIL kill
CCN1CCN(Cc2ccc(NC(=O)c3cc(NC(=O)c4ccno4)cc(OC)c3)cc2C(F)(F)F)CC1	/	10.8	/	8.9
Cc1sc(=NC(=O)c2ccco2)n(C)c1-c1ccc(F)cc1	0.2	59.6*	80.4*	34.5
CCCc1nc2ccc(NC(C)=O)cc2c(=O)n1Cc1ccc(Cl)cc1	1	6.0	-2.0	12.5
CCNC(=O)C1(C)CCN(C(=O)c2cccc(Cl)c2)C1 (centres undefined)	/	4.6	/	/
O=C(N/N=C/C1CC=CCC1)c1ccc(Cl)cc1O (centres undefined)	0.4	-13.8	55.3*	-5.2
CN(C)CCCN(C(=O)c1ccc(C(=O)c2ccccc2)cc1)c1nc2cc3c(cc2s1)OCO3	/	52.8*	/	/
COc1ccc(C(=O)/C=C/c2ccccc2)c(OC)c1	0.6	25.8	38.6	16.4
O=C(CSc1nnc(NC(=O)Cc2ccccc2)s1)NCC1CCCO1 (centres undefined)	1	14.1	1.0	4.0
Cc1cc(C)c2c(N)c(C(=O)c3ccccc3Cl)sc2n1	/	-7.1	/	13.6
O=C(COC(=O)c1cccs1)c1ccc2ccccc2c1	0.6	-5.9	36.7	27.9
Cc1ccc(CC(=O)O/N=C(\N)c2ccccn2)cc1	/	1.2	/	/
O=C(C(=O)c1cccnc1)c1cccnc1	/	-2.7	/	15.9
COc1ccc(NC(=O)c2ccc(-c3ccc(OC)cc3)s2)cc1	1	-4.5	-4.4	11.5
Cn1c(-c2ccccc2Br)n[nH]c1=S	/	-1.2	/	/
CCn1cc(C(=O)NCC2CCCO2)c(=O)c2cc(S(=O)(=O)N(C)C3CCCCC3)ccc21 (centres undefined)	1.1	22.4	-5.6	11.7
Cc1[nH]c2ccccc2c1/C=N/Nc1nc2ccccc2[nH]1	/	14.2	/	27.1
CCOc1ccc(Nc2nc(N)c3ccccc3n2)cc1	/	86.1*	/	/
CCN1CCN(Cc2ccc(NC(=O)c3ccc(C)c(NC(=O)C(=O)c4c[nH]c5ccccc45)c3)cc2C(F)(F)F)CC1	/	88.9*	/	-2.3
O=C(CNC(=O)c1ccccc1)N/N=C/c1cc(Br)ccc1O	1	44.5	-3.9	39.0
CN(C)c1ccc(CNn2cnnc2SCc2ccc(F)cc2)cc1	1	-27.2	-1.9	2.1
Cc1cnc2c(c1)C(=O)c1ccccc1-2	/	11.4	/	/
Cc1ccc(-c2csc(NC(=O)/C=C/c3ccco3)c2C(=O)O)cc1	0.4	32.6	64.2*	30.8
CS(=O)(=O)N1CCN(C(=O)c2ccc(-c3ccccc3)cc2)CC1	1	-7.2	-2.0	9.9
Cc1cc(C(=O)OCC(=O)NC(C)c2ccc(F)cc2)c(C)o1 (centres undefined)	/	-9.6	/	/
C#Cc1ccc(NC(=O)C2(C)CCN2C(=O)c2ccccc2CCc2ccccc2)cc1 (centres undefined)	/	89.1*	/	/
SMILES	FLuc stim CS	TRAIL sens C8	FLuc inhib CS	PPC-1+TRAIL kill
Cc1ccc2nc(C)c(C(=O)N/N=C/c3ccc(C(=O)O)cc3)cc2c1	0.7	4.7	25.2	21.3
Cc1ccoc1C(=O)Nc1ccc(CC(=O)O)cc1	0.4	28.6	57.3*	37.6
Cn1c2c(c(=O)n(C)c1=O)C(C(F)(F)F)(C(F)(F)F)N=C(c1ccc(Cl)cc1)N2	1	50.5*	-0.5	39.3
CCOC(=O)CSc1nc2cc(OC)ccc2cc1C#N	1	67.0*	-1.3	42.5
COc1ccc(C(=O)O/N=C(\C)c2ccccc2)cc1	0.1	7.6	90.3*	6.8
N=c1c2c(n(Cc3ccc(Cl)c(Cl)c3)c3c1CCC3)CCCC2	1	65.2*	-4.0	41.7
O=C(Nc1nccs1)c1cc(S(=O)(=O)N2CCOCC2)ccc1Cl	1	4.1	-1.3	60.2*
CCOc1ccc(S(=O)(=O)Nc2cc(SCC(=O)O)c(O)c3ccccc23)cc1	/	34.6	/	/
N=c1oc2cc(O)ccc2cc1C(=O)Nc1ccc(Cl)cc1	/	48.5*	/	/
Cn1c(NC(=O)c2ccc(F)cc2)nc2ccccc21	/	64.3*	/	/
COC(=O)C1=C(C)N(Cc2ccc(OC)cc2)C(=O)C1	1.1	-8.9	-6.4	10.9
CC1(C)ON(C2CCCCC2)[C@H]2c3nc4ccccc4n3C[C@H]21	/	1.0	/	/
NNc1nc(-c2ccccc2)nc2sc3c(c12)CCCC3	0.2	64.2*	83.6*	21.0
Cc1cccc(/C(N)=N/OC(=O)c2ccc(Br)o2)c1	0.3	1.3	66.9*	-3.7
CCc1ccccc1NC1=NCC(=O)N1Cc1ccc2c(c1)OCO2	1	-11.0	-3.4	-9.8
CN1/C(=C/c2cccc[n+]2CCO)Sc2ccccc21	/	3.7	/	/
CC(=O)Nc1sc2c(c1-c1nc3ccccc3s1)CN(C(C)C)CC2	/	53.6*	/	/
c1ccc(CNc2nc(NCC3CC3)nc3cc(-c4ccccc4)sc23)cc1	/	54.9*	/	/
COc1ccccc1-c1noc2c1C(=O)N(Cc1cn(-c3ccccc3)nn1)CC2	/	2.0	/	/
